Assay results: ChEMBL document CHEMBL3627671, “Novel derivatives of nitro-substituted salicylic acids: Synthesis, antimicrobial activity and cytotoxicity” (Bioorg Med Chem, 2015)
Converted amounts (≈) assume the structure as drawn.

Assays:
Format in all cases: functional
[1] = system: Trichophyton mentagrophytes; assay: Antifungal activity against Trichophyton mentagrophytes 445 after 24 hrs by microdilution broth method; details: Trichophyton mentagrophytes, 445, 24 h
[2] = system: Lichtheimia corymbifera; assay: Antifungal activity against Absidia corymbifera 272 after 24 hrs by microdilution broth method; details: Lichtheimia corymbifera, 272, 24 h
Outline: (§1)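 CLSI M27-A3 broth microdilution in RPMI 1640 with glutamine, buffered to pH 7.0 with MOPS; DMSO diluent. Yeast inoculum 5 × 10^3 ± 0.2 CFU/mL. Moulds grown on Sabouraud agar 3–10 days before spore harvest, final inoculum 0.5-5 × 10^4 CFU/mL, checked in a Bürker chamber. Incubated dark, humid, 35 °C, read at 24 and 48 h visually and at 540 nm. MIC taken as ≥80% (yeasts) or ≥50% (filamentous) growth reduction versus control.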

[3] = system: Mycobacterium kansasii; assay: Antimycobacterial activity against Mycobacterium kansasii 6509/96 after 7 days; details: 6509/96, 168 h
Outline: (§2)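 Šula's semisynthetic medium micromethod at 37 °C, read after 7, 14 and 21 days. The 1.0 McFarland suspension was diluted 10^-4. MIC determined. 6509/96 is a clinical isolate.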

[4] = system: Trichosporon asahii; assay: Antifungal activity against Trichosporon asahii 1188 after 48 hrs by microdilution broth method; details: Trichosporon asahii, 1188, 48 h; outline: as §1
[5] = system: Klebsiella pneumoniae; assay: Antibacterial activity against ESBL-positive Klebsiella pneumoniae J 14368/08 after 48 hrs by microdilution broth method; details: J 14368/08, 48 h
Outline: (§3)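 Mueller-Hinton broth microdilution (modified M07-A07), pH 7.4 (±0.2). Compounds dissolved in DMSO, tested at final 500 to 0.49 µmol/L. Inoculum in sterile water matched to 0.5 McFarland. Incubated in the dark, humid atmosphere, 35 °C, read at 24 and 48 h visually and at 540 nm. MIC taken as ≥95% growth reduction (IC95) versus control.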

[6] = system: Mycobacterium kansasii; assay: Antimycobacterial activity against Mycobacterium kansasii 6509/96 after 14 days; details: 6509/96, 336 h; outline: as §2
[7] = system: Mycobacterium kansasii; assay: Antimycobacterial activity against Mycobacterium kansasii 235/80 after 21 days; details: 235/80, 504 h; outline: as §2
[8] = system: Mycobacterium tuberculosis; assay: Antimycobacterial activity against Mycobacterium tuberculosis H37Rv 331/88 after 21 days; details: H37Rv 331/88, 504 h
[9] = system: Lichtheimia corymbifera; assay: Antifungal activity against Absidia corymbifera 272 after 48 hrs by microdilution broth method; details: Lichtheimia corymbifera, 272, 48 h; outline: as §1
[10] = system: Staphylococcus aureus; assay: Antibacterial activity against methicillin-resistant Staphylococcus aureus H 5996/08 after 48 hrs by microdilution broth method; details: H 5996/08, 48 h
[11] = system: Staphylococcus epidermidis; assay: Antibacterial activity against Staphylococcus epidermidis H 6966/08 after 24 hrs by microdilution broth method; details: H 6966/08, 24 h; outline: as §3
[12] = system: Staphylococcus aureus; assay: Antibacterial activity against Staphylococcus aureus CCM 4516/08 after 48 hrs by microdilution broth method; details: CCM 4516/08, 48 h
[13] = system: Pseudomonas aeruginosa; assay: Antibacterial activity against Pseudomonas aeruginosa CCM 1961 after 24 hrs by microdilution broth method; details: CCM 1961, 24 h; outline: as §3
[14] = system: Mycobacterium kansasii; assay: Antimycobacterial activity against Mycobacterium kansasii 235/80 after 14 days; details: 235/80, 336 h; outline: as §2
[15] = system: Trichosporon asahii; assay: Antifungal activity against Trichosporon asahii 1188 after 24 hrs by microdilution broth method; details: Trichosporon asahii, 1188, 24 h; outline: as §1
[16] = system: Aspergillus fumigatus; assay: Antifungal activity against Aspergillus fumigatus 231 after 24 hrs by microdilution broth method; details: Aspergillus fumigatus, 231, 24 h; outline: as §1
[17] = system: Candida tropicalis; assay: Antifungal activity against Candida tropicalis 156 after 24 hrs by microdilution broth method; details: Candida tropicalis, 156, 24 h; outline: as §1
[18] = system: Staphylococcus aureus; assay: Antibacterial activity against Staphylococcus aureus CCM 4516/08 after 24 hrs by microdilution broth method; details: CCM 4516/08, 24 h
[19] = system: Candida tropicalis; assay: Antifungal activity against Candida tropicalis 156 after 48 hrs by microdilution broth method; details: Candida tropicalis, 156, 48 h; outline: as §1
[20] = system: Nakaseomyces glabratus; assay: Antifungal activity against Candida glabrata 20/I after 24 hrs by microdilution broth method; outline: as §1
[21] = system: Klebsiella pneumoniae; assay: Antibacterial activity against ESBL-positive Klebsiella pneumoniae J 14368/08 after 24 hrs by microdilution broth method; details: J 14368/08, 24 h; outline: as §3
[22] = system: Pichia kudriavzevii; assay: Antifungal activity against Candida krusei E28 after 24 hrs by microdilution broth method; details: E28, 24 h; outline: as §1
[23] = system: Staphylococcus epidermidis; assay: Antibacterial activity against Staphylococcus epidermidis H 6966/08 after 48 hrs by microdilution broth method; details: H 6966/08, 48 h; outline: as §3
[24] = system: Enterococcus sp.; assay: Antibacterial activity against Enterococcus sp. J 14365/08 after 24 hrs by microdilution broth method; details: J 14365/08, 24 h; outline: as §3
[25] = system: Escherichia coli; assay: Antibacterial activity against Escherichia coli CCM4517 after 48 hrs by microdilution broth method; details: CCM4517, 48 h; outline: as §3
[26] = system: Enterococcus sp.; assay: Antibacterial activity against Enterococcus sp. J 14365/08 after 48 hrs by microdilution broth method; details: J 14365/08, 48 h; outline: as §3
[27] = system: Mycobacterium avium; assay: Antimycobacterial activity against Mycobacterium avium 330/80 after 21 days; details: 330/80, 504 h
[28] = system: Pichia kudriavzevii; assay: Antifungal activity against Candida krusei E28 after 48 hrs by microdilution broth method; details: E28, 48 h; outline: as §1
[29] = system: Trichophyton mentagrophytes; assay: Antifungal activity against Trichophyton mentagrophytes 445 after 48 hrs by microdilution broth method; details: Trichophyton mentagrophytes, 445, 48 h
[30] = system: Nakaseomyces glabratus; assay: Antifungal activity against Candida glabrata 20/I after 48 hrs by microdilution broth method; outline: as §1
[31] = system: Candida albicans; assay: Antifungal activity against Candida albicans ATCC 44859 after 48 hrs by microdilution broth method; details: ATCC 44859, 48 h; outline: as §1
[32] = system: Klebsiella pneumoniae; assay: Antibacterial activity against Klebsiella pneumoniae D 11750/08 after 24 hrs by microdilution broth method; details: D 11750/08, 24 h; outline: as §3
[33] = system: Escherichia coli; assay: Antibacterial activity against Escherichia coli CCM4517 after 24 hrs by microdilution broth method; details: CCM4517, 24 h; outline: as §3
[34] = system: Klebsiella pneumoniae; assay: Antibacterial activity against Klebsiella pneumoniae D 11750/08 after 48 hrs by microdilution broth method; details: D 11750/08, 48 h; outline: as §3
[35] = system: Pseudomonas aeruginosa; assay: Antibacterial activity against Pseudomonas aeruginosa CCM 1961 after 48 hrs by microdilution broth method; details: CCM 1961, 48 h; outline: as §3
[36] = system: Aspergillus fumigatus; assay: Antifungal activity against Aspergillus fumigatus 231 after 48 hrs by microdilution broth method; details: Aspergillus fumigatus, 231, 48 h; outline: as §1
[37] = system: Mycobacterium avium; assay: Antimycobacterial activity against Mycobacterium avium 330/80 after 14 days; details: 330/80, 336 h
[38] = system: Mycobacterium tuberculosis; assay: Antimycobacterial activity against Mycobacterium tuberculosis H37Rv 331/88 after 14 days; details: H37Rv 331/88, 336 h
[39] = system: Candida albicans; assay: Antifungal activity against Candida albicans ATCC 44859 after 24 hrs by microdilution broth method; details: ATCC 44859, 24 h; outline: as §1
[40] = system: Staphylococcus aureus; assay: Antibacterial activity against methicillin-resistant Staphylococcus aureus H 5996/08 after 24 hrs by microdilution broth method; details: H 5996/08, 24 h
[41] = system: Mycobacterium kansasii; assay: Antimycobacterial activity against Mycobacterium kansasii 235/80 after 7 days; details: 235/80, 168 h; outline: as §2
[42] = system: Mycobacterium kansasii; assay: Antimycobacterial activity against Mycobacterium kansasii 6509/96 after 21 days; details: 6509/96, 504 h; outline: as §2

O=C(Nc1ccc([N+](=O)[O-])c(C(F)(F)F)c1)c1ccc([N+](=O)[O-])cc1O
MIC [1]: 500 µM (≈ 186 µg/mL) | MIC [2]: 125 µM (≈ 46.4 µg/mL) | MIC [3]: 16 µM (≈ 5.94 µg/mL) | MIC [4]: 500 µM (≈ 186 µg/mL) | MIC [5]: > 500 µM | MIC [6]: 32 µM (≈ 11.9 µg/mL) | MIC [7]: 32 µM (≈ 11.9 µg/mL) | MIC [8]: 16 µM (≈ 5.94 µg/mL) | MIC [9]: 125 µM (≈ 46.4 µg/mL) | MIC [10]: 3.9 µM (≈ 1.45 µg/mL) | MIC [11]: 7.81 µM (≈ 2.9 µg/mL) | MIC [12]: 7.81 µM (≈ 2.9 µg/mL) | MIC [13]: > 500 µM | MIC [14]: 32 µM (≈ 11.9 µg/mL) | MIC [15]: 250 µM (≈ 92.8 µg/mL) | MIC [16]: 250 µM (≈ 92.8 µg/mL) | MIC [17]: > 500 µM | MIC [18]: 7.81 µM (≈ 2.9 µg/mL) | MIC [19]: > 500 µM | MIC [20]: > 500 µM | MIC [21]: > 500 µM | MIC [22]: 250 µM (≈ 92.8 µg/mL) | MIC [23]: 7.81 µM (≈ 2.9 µg/mL) | MIC [24]: 250 µM (≈ 92.8 µg/mL) | MIC [25]: > 500 µM | MIC [26]: 500 µM (≈ 186 µg/mL) | MIC [27]: 62.5 µM (≈ 23.2 µg/mL) | MIC [28]: 250 µM (≈ 92.8 µg/mL) | MIC [29]: > 500 µM | MIC [30]: > 500 µM | MIC [31]: > 500 µM | MIC [32]: > 500 µM | MIC [33]: > 500 µM | MIC [34]: > 500 µM | MIC [35]: > 500 µM | MIC [36]: 250 µM (≈ 92.8 µg/mL) | MIC [37]: 62.5 µM (≈ 23.2 µg/mL) | MIC [38]: 16 µM (≈ 5.94 µg/mL) | MIC [39]: > 500 µM | MIC [40]: 3.9 µM (≈ 1.45 µg/mL) | MIC [41]: 16 µM (≈ 5.94 µg/mL) | MIC [42]: 32 µM (≈ 11.9 µg/mL)
